Only some compounds are listed: those with a hit (about 1.3% of all), similar ones and a draw of the others.
UCH37 inh – human UCH37 deubiquitinating enzyme inhibition; 330,000 tested, 0.33% active; AID 588478; inhibition, % (test concentration not listed); Q9Y5K5; purified proteasome/UCH37, Ub-AMC cleavage fluorescence;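 active = mean inhibition over replicate wells above about 20%, limit read from the data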;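 also: 0% = compound-free wells with enzyme and 100% = wells lacking proteasome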
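Schedule: 30 min plus 25 min, room temperature / Material: human UCH37 within purified proteasomes / Technique: AMC fluorescence intensity at 355/460 nm / Buffer or medium: pH 7.4 Tris-HCl (50 mM) with ovalbumin, ATP-MgCl2, DTT / Controls: wells without proteasome as full block, compound-free enzyme plus substrate as uninhibited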
TDP2 absorb – blocks human TDP2 phosphodiesterase activity; O95551; recombinant TDP2, T5PNP hydrolysis, p-nitrophenol absorbance 415 nm; inhibition, % at 12.8 µM; 370,000 tested, 0.34% active; AID 720702;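 active = inhibition above the mean of all tested compounds plus 3 SD, set per campaign, cut at about 25% in these data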;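 also: 0% = DMSO with enzyme and 100% = buffer with substrate but no TDP2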
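test system = human TDP2 enzyme | input = TDP2 enzyme at 120 nM final | medium = 50 mM Tris-HCl pH 7.5 with Mg2+, KCl, DTT, BSA | also added = T5PNP substrate, 5 mM | times = 2 h at 37 °C | technique = epi absorbance | benchmarks = high control without enzyme, low control DMSO plus TDP2 | replication = each compound tested once, singlicate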
LEDGF integ inh – blocks HIV-1 LEDGF/p75-dependent DNA integration; TR-FRET IN-LEDGF/p75 DNA integration, Eu/Cy5; inhibition, % at 3.7 µM; 370,000 tested, 0.64% active; AID 743269;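 active = inhibition above the screen-wide mean plus 3 SD, cut at about 13% in these data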;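 also: signal is the Cy5 over europium emission ratio at 671 and 618 nm; 0% = plate median of compound wells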
Casp6 inh – blocks human caspase-6 cleavage activity | inhibition, % at 12.5 µM | purified caspase-6, Z-VEID-R110 cleavage fluorescence | 350,000 tested, 0.53% active | P55212;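 active = mean inhibition across replicates at least about 35%, with every replicate also reaching that limit, limit read from the data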;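 also: 0% = median of neutral control wells and 100% = no fluorescence left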
NSD2 HMT inh – inhibitors of human histone methyltransferase NSD2. NSD2 peptide methylation, AlphaScreen, 120 min. 310,000 tested, 0.54% active. inhibition, % at 12.5 µM. O96028; in the data active = inhibition above about 50%
IN multimer act – counter-screen for LEDGF/p75 integration inhibitors: HIV-1 integrase multimerization activators. shares compounds with LEDGF integ inh. activation, % at 7.7 µM. TR-FRET HIV-1 integrase multimerization, biochemical. 2,000 tested, 17% active; in the data active = activation above about 8.9%
TR-FRET interf – optically interferes with TR-FRET readout in LEDGF counter-screen | 2,000 tested, under 10 active | shares compounds with LEDGF integ inh | AID 1053135 | TR-FRET optical interference counterscreen, HIV-1 IN multimerization | inhibition, % at 7.7 µM;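 active = inhibition above the mean over all tested compounds plus 3 SD, which no compound reached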;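 also: 0% = integrase with antibodies and DMSO and 100% = antibodies without integrase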
LEDGF integ conf – LEDGF/p75-dependent HIV-1 integration inhibition, confirmation; shares compounds with LEDGF integ inh; TR-FRET LEDGF/p75-dependent HIV-1 integration, biochemical; inhibition, % at 3.7 µM; 2,000 tested, 36% active; AID 1053136; in the data active = inhibition above about 14%
An asterisk follows results filed as active; i = inactive; . = no result shown.

SMILES | UCH37 inh | TDP2 absorb | LEDGF integ inh | Casp6 inh | NSD2 HMT inh | IN multimer act | TR-FRET interf | LEDGF integ conf
CN=C1SC(CC(=O)Nc2ccccc2F)C(=O)N1N=Cc1ccc(O)c(OC)c1 (configuration not stated) | 2 | . | . | . | . | . | . | .
CN(C(=O)c1ccc(NC(=O)Cc2cccc(NC(=O)C3CCN(C(=O)C4CCCCC4)CC3)c2)cc1)C1CC1 | . | 0 | -2 | -2 | . | . | . | .
Cc1ccc(S(=O)(=O)NCC2CCCO2)cc1 (configuration not stated) | 4 | -15 | 2 | 0 | 1 | . | . | .
COc1ccc(N2C(=O)CSC2c2cccc(F)c2)cc1 (configuration not stated) | -1 | 6 | 29* | 2 | 2 | 1 | -7 | -9
CCCOc1ccc(CC(=O)NCCc2ccccc2)cc1OC | 3 | -19 | 14* | 1 | 0 | 1 | -5 | -4
Cc1ccccc1C(=O)Nc1ccc(C(=O)NN=Cc2ccc(F)cc2)cc1 | 3 | . | . | . | . | . | . | .
O=C(NC(=S)N(CCc1ccccc1)CCc1ccccc1)c1ccco1 | 2 | 3 | 15* | . | 17 | -2 | 8 | 20*
O=C(NCC(c1cccs1)N1CCOCC1)c1ccccc1NS(=O)(=O)c1ccc(Cl)c([N+](=O)[O-])c1 (configuration not stated) | 0 | 3 | 35* | 4 | . | 0 | -1 | -1
O=[N+]([O-])c1ccc(Nc2ccccc2O)c2nonc12 | 11 | -13 | -3 | 9 | 28 | . | . | .
O=c1ccc2cc(O)c(O)cc2o1 | -288 | 9 | 94* | 13 | . | 7 | -36 | 6
O=C(COC(=O)/C=C/c1ccco1)Nc1cc(S(=O)(=O)N2CCOCC2)ccc1Cl | 2 | 5 | 15* | 28 | 1 | 1 | -6 | -13
CCCCNc1c([N+](=O)[O-])ncn1C | 5 | -12 | -1 | 1 | -6 | . | . | .
COc1ccc(C=NNc2cc(C)nc3ccccc23)cc1 | -28 | . | . | . | . | . | . | .
Oc1cc2c(cc1O)C1c3ccc(O)c(O)c3OCC1(O)C2 (configuration not stated) | 3 | -2 | 89* | 42* | . | 41* | -205 | 79*
C=CCn1c(NC(=O)c2ccccc2)nc2ccccc21 | -1 | 10 | 15* | 2 | -4 | -4 | 19 | 14*
Cc1nnc(NC(=O)CSc2nnc(-c3ccccc3)n2C)s1 | 2 | -1 | 18* | 0 | 2 | -1 | 3 | -3
C=CCn1c(SCc2cc(=O)n3ccsc3n2)nnc1C1CCCCC1 | 3 | -4 | 15* | . | 3 | 6 | -29 | 2
COC(=O)C1=C(N)N(c2ccc(F)cc2)C2=C(C(=O)CCC2)C1c1ccc2c(c1)OCO2 (configuration not stated) | 1 | 0 | 18* | . | -2 | 0 | 0 | -10
N#Cc1nc(-c2cccc(Cl)c2)oc1N1CCC(C(N)=O)CC1 | i | -7 | 26* | -9 | 4 | 0 | -1 | 1
C[C@H](CO)N1C[C@H](C)[C@H](CN(C)Cc2ccccn2)Oc2cc(-c3ccc(C#N)cc3)ccc2S1(=O)=O | . | . | . | 0 | . | . | . | .
S=C(NCc1ccccc1)NCc1cccc(CNC(=S)NCc2ccccc2)c1 | 1 | -7 | 44* | 1 | -2 | 1 | -7 | -11
CCC/C(C(=O)NCCO)=C1/c2ccccc2C(=O)N1c1ccccc1 | 3 | 9 | 18* | 0 | . | -3 | 11 | 3
Cc1cccc(NC(=S)Nc2ccc(N3CCOCC3)cc2)c1C | 1 | 19 | 21* | . | 5 | -2 | 9 | 6
Cc1ccc(C=c2sc3n(c2=O)CCCN=3)o1 | 8 | . | . | . | . | . | . | .
CCc1[nH]c(=O)c(C#N)c2c1COC(C)(C)C2 | -15 | -18 | 8 | . | -3 | . | . | .
SMILES | UCH37 inh | TDP2 absorb | LEDGF integ inh | Casp6 inh | NSD2 HMT inh | IN multimer act | TR-FRET interf | LEDGF integ conf
C=CCN(CC=C)C(=S)NC(=O)c1ccc(C)c(Br)c1 | 3 | 16 | 25* | . | -1 | 0 | 1 | 33*
CC(=O)c1c(C)oc2ccc(NS(=O)(=O)c3ccc(C)cc3)cc12 | 3 | -8 | -4 | 0 | -3 | . | . | .
Cc1cc(CNC(=O)Cn2cc([N+](=O)[O-])cn2)c2ccccc2n1 | 1 | 8 | 17* | 2 | -2 | -2 | 8 | 6
CCOC(=O)Nc1ccc(S(=O)(=O)N2CCC(c3nc4ccccc4[nH]3)CC2)cc1 | . | 0 | 3 | 0 | -6 | . | . | .
COc1ccc(C=NNc2nc(N3CCCCC3)nc(N3CCCCC3)n2)cc1[N+](=O)[O-] | 5 | . | . | . | . | . | . | .
COc1cc(-c2cc(=O)c3c(O)c(OC)c(OC)c(O)c3o2)ccc1O | 7 | 1 | 25* | 17 | . | 27* | -136 | 22*
COc1ccccc1C=NNC(=O)CNC(=O)c1ccc(S(=O)(=O)N(C)C)cc1 | 2 | . | . | . | . | . | . | .
O=C(O)c1ccc(-n2cccc2/C=C2/SC(=O)N(CC(=O)N3CCCC3)C2=O)cc1 | . | 12 | 36* | 66* | . | 16* | -80 | 36*
COC(=O)c1c(NC(=O)CN2C(=O)NC3(CCC(C)CC3)C2=O)sc2c1CCC2 (configuration not stated) | -8 | -6 | 1 | -4 | -1 | . | . | .
CCCn1c(=O)c(C(=O)OCC)c(O)c2cc(Br)ccc21 | 4 | 0 | -4 | . | -1 | . | . | .
NC(c1csc(Nc2cnccn2)n1)c1ccccc1Cl (configuration not stated) | . | -4 | 9 | 1 | 4 | . | . | .

Source: PubChem BioAssay
